Assay outcomes (PubChem)
Shown is part of a subset that was picked to be rich in hits.
T cruzi growth-1: T. cruzi intracellular proliferation inhibitors, primary screen, cell-based, beta-gal Tulahuen parasites, NIH3T3 host, luminescence; T. cruzi beta-gal in NIH3T3, GalScreen luminescence, 90 h; inhibition, % at 8.34 µM; 77,000 tested, 5.9% active;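 active = mean inhibition above about 93%, with at least 55% of replicates each passing it, limit read from the data, passing the limit was not always enough; inconclusive = only one of those two conditions holds; inactive = neither condition holds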
IDH1 mut inh: inhibitors of IDH1 R132H reductase, primary screen, biochemical, plate reader, single point | Isocitrate dehydrogenase [NADP] cytoplasmic (Homo sapiens), O75874 | diaphorase/resazurin fluorescence, 60 min | inhibition, % at 10 µM | 70,000 tested, 0.18% active | AID 624101, 2012; in the data active = inhibition above about 34%; inconclusive = no clear call, values can overlap the other calls; inactive = below about 11%
KDM4C inh: inhibitors of GASC-1 (KDM4C) histone demethylase, primary screen, biochemical, single concentration HTS | Lysine-specific demethylase 4C (Homo sapiens), Q9H3R0 | GST-KDM4C 2-372, H3K9me3 peptide, LANCE TR-FRET | inhibition, % at 12.5 µM | 96,000 tested, 0.15% active | AID 720574, 2013;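 active = mean replicate inhibition above about 25%, with at least 55% of replicates also reaching it, limit read from the data, passing the limit was not always enough; inconclusive = only one of those two conditions met; inactive = neither condition met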
Target sequence (Q9H3R0 2-372 limits assumed): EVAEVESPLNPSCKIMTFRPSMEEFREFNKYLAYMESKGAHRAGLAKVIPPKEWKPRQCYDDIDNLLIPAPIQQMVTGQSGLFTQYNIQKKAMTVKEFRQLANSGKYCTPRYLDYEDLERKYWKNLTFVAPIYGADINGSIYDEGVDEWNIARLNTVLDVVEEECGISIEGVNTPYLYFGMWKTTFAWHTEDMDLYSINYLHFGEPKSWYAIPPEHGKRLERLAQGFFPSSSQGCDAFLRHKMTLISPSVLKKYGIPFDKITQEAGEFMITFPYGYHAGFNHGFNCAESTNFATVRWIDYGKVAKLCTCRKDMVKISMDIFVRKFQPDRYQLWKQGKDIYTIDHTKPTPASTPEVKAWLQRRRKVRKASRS
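Material: N-terminal GST-fused human GASC-1 (KDM4C) fragment, residues 2-372. Input: 10 nM enzyme. Incubation: enzyme reaction 30 min, then detection 60 min, both room temperature. Doses: one test concentration per compound. Read-out basis: inhibition from TR-FRET ratio decrease. Detection: LANCE TR-FRET, excitation 340 nm, emissions 618 and 671 nm.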
T cruzi growth-2: T. cruzi intracellular proliferation inhibitors, confirmation, cell-based, NIH3T3 host, beta-gal parasite, luminescence, cherry-pick; T. cruzi beta-gal in NIH3T3, GalScreen luminescence, 90 h; shares compounds with T cruzi growth-1; 5,600 tested, 72% active; inhibition, % at 8.35 µM;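 active = mean replicate inhibition above about 95% and at least 55% of replicates individually reaching it, limit read from the data; inconclusive = only one of the two criteria is met; inactive = neither criterion is met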
T cruzi growth-3: inhibitors of intracellular T. cruzi replication, confirmation, NIH3T3 host cells, beta-gal parasites, cherry-pick, set 2; T. cruzi beta-gal in NIH3T3, GalScreen luminescence, 90 h; inhibition, % at 2.09 µM; shares compounds with T cruzi growth-1; 5,600 tested, 21% active;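 active = mean inhibition above about 95%, with at least 55% of replicates also reaching it, limit read from the data; inconclusive = meets just one of the two conditions; inactive = meets neither condition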
NIH3T3 tox: cytotoxicity in mouse NIH/3T3 fibroblasts, confirmation, cytotoxicity control for T. cruzi proliferation inhibitor project, cell-based, cherry-pick, single point. shares compounds with T cruzi growth-1. NIH/3T3 viability, CellTiter-Glo ATP luminescence, 90 h. cytotoxicity (signal decrease), % at 8.35 µM. 5,600 tested, 14% active. AID 651742, 2012;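 active = mean signal decrease across replicates above about 35% based on untreated-well scatter, with enough replicates individually passing, limit read from the data; inconclusive = no rule stated though some were filed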
NIH3T3 tox 2: NIH/3T3 fibroblast cytotoxicity, confirmation, cytotoxicity control, cell-based, cherry-pick, single point, set 2 | 5,600 tested, 56% active | shares compounds with T cruzi growth-1 | inhibition, % at 24.9 µM | NIH/3T3 viability, CellTiter-Glo ATP luminescence, 90 h;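 active = mean loss of cell viability signal at or above a set limit, and enough replicates individually reaching it; inconclusive = meets only the mean limit or only the replicate share; inactive = meets neither condition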
A number is an active result; i = inactive; ? = inconclusive; nt = no result given; + = active, no number; ! = repeats disagree.

SMILES | T cruzi growth-1 | IDH1 mut inh | KDM4C inh | T cruzi growth-2 | T cruzi growth-3 | NIH3T3 tox | NIH3T3 tox 2
C/C=C/c1ccc([C@H]2[C@@H](CN(C)C(C)=O)N(C(=O)C3CC3)[C@H]2CO)cc1 | nt | nt | i | nt | nt | nt | nt
O=C(C[C@H]1CC[C@H]2[C@@H](COC[C@H](O)CN2S(=O)(=O)c2cccc(F)c2)O1)NCCCN1CCOCC1 | i | nt | i | nt | nt | nt | nt
C[C@H](CO)N1C[C@H](C)[C@@H](CN(C)Cc2ccc(C(F)(F)F)cc2)Oc2ccc(NC(=O)C3CC3)cc2CC1=O | 102 | i | i | 105 | 99 | i | i
CCNC(=O)C[C@@H]1CC[C@H]2[C@@H](COC[C@@H](O)CN2Cc2ccccc2F)O1 | i | nt | i | nt | nt | nt | nt
C[C@H]1CN([C@@H](C)CO)S(=O)(=O)c2ccc(C#CC3CC3)cc2O[C@H]1CN(C)C(=O)Nc1cc(F)ccc1F | 121 | i | i | 108 | i | i | i
COc1ccc(NC(=O)Nc2ccc3c(c2)C(=O)N([C@@H](C)CO)C[C@@H](C)[C@H](CN(C)Cc2ccccc2)OCCCC[C@H](C)O3)cc1 | 100 | nt | i | 110 | i | i | 35
CCC(=O)Nc1ccc2c(c1)C(=O)N(C)C[C@H](OC)[C@H](C)CN(C(=O)c1cccnc1)[C@@H](C)CO2 | i | i | i | nt | nt | nt | nt
C[C@H](NC(=O)[C@H]1[C@H](CO)[C@H]2Cn3c(cccc3=O)[C@@H]1N2C(=O)C1CC1)c1ccccc1 | 101 | nt | i | i | i | i | i
COc1ccc(-c2ccc3c(c2)O[C@H](CN(C)C(=O)Nc2ccccc2F)[C@H](C)CN([C@H](C)CO)S3(=O)=O)cc1 | i | i | i | nt | nt | nt | nt
CO[C@H]1CN(C)C(=O)c2cc(NC(=O)C3CCCCC3)ccc2OC[C@@H](C)NC[C@H]1C | i | i | i | nt | nt | nt | nt
C[C@@H]1CN([C@H](C)CO)C(=O)Cc2cc(NC(=O)c3ccncc3)ccc2O[C@H]1CN(C)Cc1ccc(C(F)(F)F)cc1 | 106 | i | i | 104 | i | i | 63
C[C@H](CO)N1C[C@H](C)[C@H](CN(C)C(=O)c2ccncc2)OCCCC[C@H](C)Oc2ccc(N(C)C)cc2C1=O | i | i | i | nt | nt | nt | nt
COc1cccc(C#Cc2ccc3c(c2)[C@@H]2[C@@H](CCN2C(=O)c2ccccc2F)[C@@H](CO)N3)c1 | i | nt | i | nt | nt | nt | nt
O=C(C[C@H]1CC[C@@H](NC(=O)Nc2cc(F)ccc2F)[C@@H](CO)O1)NCCCN1CCOCC1 | nt | i | i | nt | nt | nt | nt
C[C@H](CO)N1C[C@H](C)[C@@H](CN(C)Cc2ccccc2)Oc2ccc(NS(=O)(=O)c3ccc(F)cc3)cc2CC1=O | 109 | i | i | 96 | i | i | i
CCC(=O)N(C)C[C@@H]1Oc2cc(C#CC3CCCCC3)ccc2S(=O)(=O)N([C@H](C)CO)C[C@@H]1C | 110 | i | i | 95 | i | i | 104
C[C@H](CO)N1C[C@H](C)[C@@H](CN(C)C(=O)c2ccc(F)cc2)Oc2cc(-c3cccc(C#N)c3)ccc2S1(=O)=O | i | i | i | nt | nt | nt | nt
C[C@@H]1CN([C@H](C)CO)S(=O)(=O)c2ccc(/C=C/c3ccccc3)cc2O[C@@H]1CN(C)C(=O)c1ccncc1 | i | i | i | nt | nt | nt | nt
C[C@H](CO)N1C[C@H](C)[C@H](CN(C)C(=O)Nc2ccc(C(F)(F)F)cc2)OCCCC[C@H](C)Oc2ccc(NS(=O)(=O)c3ccccc3)cc2C1=O | ? | nt | i | i | 103 | i | i
COC(=O)[C@H]1[C@H](CO)[C@H]2Cn3c(ccc(C4=CCCCC4)c3=O)[C@H]2N1Cc1ccc2c(c1)OCO2 | i | nt | i | nt | nt | nt | nt
CCc1csc(N2[C@H](C#N)[C@@H](c3ccc(-c4cccc(F)c4)cc3)[C@@H]2CO)n1 | 98 | nt | i | 111 | i | i | 96
CCNC(=O)[C@@H]1[C@@H](CO)[C@@H]2Cn3c(ccc(C4=CCCCC4)c3=O)[C@H]1N2Cc1ccncc1 | i | nt | i | nt | nt | nt | nt
CO[C@H]1CN(C)C(=O)c2ccc(NC(=O)c3ccccc3)cc2OC[C@@H](C)N(CC2CC2)C[C@@H]1C | i | i | i | nt | nt | nt | nt
C[C@@H]1CN([C@@H](C)CO)S(=O)(=O)c2ccc(-c3ccc(F)cc3)cc2O[C@H]1CN(C)C(=O)C1CCC1 | i | nt | i | nt | nt | nt | nt
COCC#Cc1ccc([C@@H]2[C@H](CO)N3CCCCN(Cc4cccnc4)C[C@@H]23)cc1 | i | nt | i | nt | nt | nt | nt
SMILES | T cruzi growth-1 | IDH1 mut inh | KDM4C inh | T cruzi growth-2 | T cruzi growth-3 | NIH3T3 tox | NIH3T3 tox 2
C[C@@H]1CN([C@@H](C)CO)S(=O)(=O)c2ccc(C#Cc3ccc(F)cc3)cc2O[C@H]1CN(C)C | i | i | i | nt | nt | nt | nt
C[C@@H]1CN([C@H](C)CO)S(=O)(=O)c2ccc(/C=C/c3ccccc3)cc2O[C@@H]1CN(C)C(=O)c1ccccc1 | 122.8 | i | nt | 105.3 | i | 78.9 | 79.2
C[C@H]1CN([C@@H](C)CO)C(=O)c2cccc(NC(=O)C3CCOCC3)c2O[C@H]1CN(C)S(=O)(=O)c1cccs1 | i | i | i | nt | nt | nt | nt
CC(C)NC(=O)Nc1ccc2c(c1)C(=O)N([C@H](C)CO)C[C@H](C)[C@H](CN(C)S(=O)(=O)c1cccs1)O2 | i | i | i | nt | nt | nt | nt
COc1ccc(-c2ccc3c(c2)O[C@H](CN(C)C(=O)Nc2ccccc2F)[C@H](C)CN([C@@H](C)CO)S3(=O)=O)cc1 | 96 | i | i | 105 | i | i | 72
C[C@H](CO)N1C[C@H](C)[C@H](CN(C)Cc2ccc(-c3ccccc3)cc2)Oc2ccc(NS(=O)(=O)c3cccs3)cc2C1=O | i | i | i | nt | nt | nt | nt
C[C@H]1CCCCO[C@@H](CN(C)C(=O)NC2CCCCC2)[C@@H](C)CN([C@@H](C)CO)C(=O)c2cc(NC(=O)Nc3ccc(C(F)(F)F)cc3)ccc2O1 | i | nt | i | nt | nt | nt | nt
O=C(C[C@@H]1C[C@@H]2c3cc(NS(=O)(=O)c4ccc(F)cc4)ccc3O[C@@H]2[C@H](CO)O1)NCc1ccc(Oc2ccccc2)cc1 | 105 | i | i | 100 | i | i | i
C[C@H]1CN([C@@H](C)CO)S(=O)(=O)c2ccc(C#Cc3ccccn3)cc2O[C@H]1CN(C)Cc1ccc(F)cc1 | 116.2 | i | i | 102.9 | i | i | 37.2
